Source: ChEMBL document CHEMBL1157843, “Synthesis and anticonvulsant activity of a new 6-alkoxy-[1,2,4]triazolo[4,3-b]pyridazine” (Eur J Med Chem, 2010)
The source made the active and inactive calls. No cut-off for these calls is given here.

Experiments:
Mus musculus [1] = assay: Protective index, ratio of TD50 for ip dosed mouse to ED50 for maximum electric stimulus-induced seizure in ip dosed mouse; type: functional
Mus musculus [2] = assay: Neurotoxicity against mouse at 30 mg/kg, ip after 4 hrs by rotarod ataxia test; type: toxicity, organism-based; set-up: dose 30 mg/kg, route intraperitoneal; details: in vivo
Outline: (§1)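 Phase-I rotarod ataxia screen per NIH ADD protocol. KunMing mice (18–25 g), three per dose, test agent in polyethylene glycol-400 i.p. at 30, 100 or 300 mg/kg. Neurological deficit read 30 min and 4 h after dosing; scored as animals showing toxicity/animals tested.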

Mus musculus [3] = assay: Anticonvulsant in mouse assessed as protection against maximum electric stimulus-induced seizures at 30 mg/kg, ip after 4 hrs; type: functional, organism-based; set-up: dose 30 mg/kg
Outline: (§2)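 Phase-I qualitative MES screen following NIH ADD protocol. KunMing mice (18–25 g), three per dose, test agent in polyethylene glycol-400 i.p. at 30, 100 or 300 mg/kg. Protection assessed 0.5 h and 4 h after dosing; scored as animals protected/animals tested.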

Mus musculus [4] = assay: Anticonvulsant in ip dosed mouse assessed as protection against maximum electric stimulus-induced seizures; type: functional
Outline: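 Phase-II quantitation in KunMing mice (18–25 g), vehicle polyethylene glycol-400. Groups of 10 received a range of i.p. doses until at least three points fell within 10–90% MES protection or minimal rotarod neurotoxicity. ED50, TD50 and 95% confidence intervals computed from regression by an NINDS program. PI = TD50/ED50.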

[5] = Neurotoxicity against ip dosed mouse by rotarod ataxia test; type: toxicity, organism-based; details: in vivo
Mus musculus [6] = assay: Neurotoxicity against mouse at 30 mg/kg, ip after 0.5 hrs by rotarod ataxia test; type: toxicity, organism-based; set-up: dose 30 mg/kg, route intraperitoneal; details: in vivo; outline: as §1
Mus musculus [7] = assay: Neurotoxicity against mouse at 100 mg/kg, ip after 4 hrs by rotarod ataxia test; type: toxicity, organism-based; set-up: dose 100 mg/kg, route intraperitoneal; details: in vivo; outline: as §1
Mus musculus [8] = assay: Neurotoxicity against mouse at 100 mg/kg, ip after 0.5 hrs by rotarod ataxia test; type: toxicity, organism-based; set-up: dose 100 mg/kg, route intraperitoneal; details: in vivo; outline: as §1
Mus musculus [9] = assay: Anticonvulsant in mouse assessed as protection against maximum electric stimulus-induced seizures at 100 mg/kg, ip after 4 hrs; type: functional, organism-based; set-up: dose 100 mg/kg; outline: as §2
Mus musculus [10] = assay: Anticonvulsant in mouse assessed as protection against maximum electric stimulus-induced seizures at 100 mg/kg, ip after 0.5 hrs; type: functional, organism-based; set-up: dose 100 mg/kg; outline: as §2

SMILES	PI (Mus musculus [1])	Activity (Mus musculus [2])	Activity (Mus musculus [3])	ED50 (Mus musculus [4]) [mg/kg]	TD50 [5] [mg/kg]	Activity (Mus musculus [6])	Activity (Mus musculus [7])	Activity (Mus musculus [8])	Activity (Mus musculus [9])	Activity (Mus musculus [10])
Fc1ccc(Oc2ccc3nncn3n2)cc1	8.3	Non-toxic	inactive	38	317	Non-toxic	–	–	–	–
Clc1cccc(Oc2ccc3nncn3n2)c1	5.8	Non-toxic	–	39.4	228	Non-toxic	–	–	–	–
CCCCCCCOc1ccc2nncn2n1	1.7	Non-toxic	inactive	42.4	73	Toxic	–	–	–	–
CCCCCCCCOc1ccc2nncn2n1	–	–	inactive	> 100	–	–	Non-toxic	Toxic	–	–
CCC1(c2ccccc2)C(=O)NC(=O)NC1=O [PHENOBARBITAL]	–	–	–	21.8	–	–	–	–	–	–
Brc1ccc(Oc2ccc3nncn3n2)cc1	6.7	–	–	49.1	329	–	Non-toxic	Non-toxic	inactive	Active
CCCCOc1ccc2nncn2n1	–	–	–	> 100	–	–	Non-toxic	Toxic	inactive	–
CCCCCCCCCCOc1ccc2nncn2n1	–	–	–	> 100	–	–	Non-toxic	Toxic	inactive	–
Cc1cccc(Oc2ccc3nncn3n2)c1	–	–	–	> 100	–	–	Non-toxic	Non-toxic	inactive	–
CCCCCCOc1ccc2nncn2n1	1.8	Non-toxic	inactive	32.9	60.8	Toxic	–	–	–	–
